Measurements: ChEMBL document CHEMBL1932953, “New anthranilic acid based antagonists with high affinity and selectivity for the human cholecystokinin receptor 1 (hCCK1-R)” (J Med Chem, 2011)
Values belong to the compound of their own block, whether it stands above or below them. Activity calls are given as the source filed them. The calls are words filed in the database; no cut-off is given here.

Tests used:
[1] = Displacement of [125I]-BH-CCK8 from CCK2 receptor in Hartley guinea pig cerebral cortex after 120 hrs by gamma-counting; type: tissue-based, Cavia porcellus; settings: in the assay text read “after 120 mins” for “after 120 hrs”
Procedure, shortened: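 Cortical membranes (0.5 mg protein/ml) are incubated with 25 pM [125I]BH-CCK-8 for 120 min at 25 °C. The buffer is 10 mM Hepes, 118 mM NaCl, 4.7 mM KCl, 5 mM MgCl2, 1 mM EGTA, pH 6.5, with 0.2 mg/mL bacitracin. Samples are vacuum-filtered on GF/B and gamma-counted, with nonspecific binding defined with 1 μM CCK-8. IC50 comes from curve fitting, or ISB% is taken at the top concentration tested.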

[2] = molecular target: T1, Cholecystokinin receptor type A (Rattus norvegicus) (UniProt P30551); assay: Displacement of [125I]-BH-CCK8 from CCK1 receptor in Sprague-Dawley rat pancreatic acini at 10 uM after 120 hrs by gamma-counting; settings: in the assay text read “after 30 mins” for “after 120 hrs”
T1 sequence (whole entry): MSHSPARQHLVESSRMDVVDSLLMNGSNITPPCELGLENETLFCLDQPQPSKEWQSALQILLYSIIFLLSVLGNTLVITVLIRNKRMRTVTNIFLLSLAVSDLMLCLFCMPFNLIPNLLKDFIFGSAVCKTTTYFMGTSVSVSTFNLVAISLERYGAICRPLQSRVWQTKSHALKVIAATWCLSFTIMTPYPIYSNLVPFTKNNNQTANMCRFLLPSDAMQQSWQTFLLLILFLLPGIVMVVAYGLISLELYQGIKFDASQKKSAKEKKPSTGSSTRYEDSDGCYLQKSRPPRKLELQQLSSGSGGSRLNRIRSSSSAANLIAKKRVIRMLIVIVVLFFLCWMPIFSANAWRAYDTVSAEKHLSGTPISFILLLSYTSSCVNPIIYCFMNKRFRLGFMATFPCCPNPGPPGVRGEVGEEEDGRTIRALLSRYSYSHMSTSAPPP
Procedure, shortened: (§1)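 Rats fasted 18–24 h with free water. Acini isolated by enzymatic digestion are incubated with 25 pM [125I]BH-CCK-8 and competitors at 37 °C for 30 min in a shaking bath. Ice-cold Hepes-Ringer pH 7.4 is added, the tubes are centrifuged 5 min at 12500g, and pellet radioactivity is counted. IC50 comes from curve fitting, or ISB% is taken at the top concentration tested.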

[3] = molecular target: T1, Cholecystokinin receptor type A (Rattus norvegicus); assay: Displacement of [125I]-BH-CCK8 from CCK1 receptor in Sprague-Dawley rat pancreatic acini at 3 uM after 120 hrs by gamma-counting; settings: in the assay text read “after 30 mins” for “after 120 hrs”; procedure, shortened: as §1
[4] = Apparent selectivity index, ratio of IC50 for CCK2 receptor in Hartley guinea pig cerebral cortex to IC50 for CCK1 receptor in Sprague-Dawley rat pancreatic acini; type: tissue-based
[5] = molecular target: T2, Cholecystokinin receptor type A (Rattus norvegicus, UniProt P30551); assay: Displacement of [125I]-BH-CCK8 from CCK1 receptor in Sprague-Dawley rat pancreatic acini after 120 hrs by gamma-counting; settings: in the assay text read “after 30 mins” for “after 120 hrs”; procedure, shortened: as §1
T2 sequence (P30551 whole entry): T1 sequence (whole entry)

[6] = molecular target: T3, Cholecystokinin receptor type A (Homo sapiens, UniProt P32238); assay: Displacement of [125I]BH-(Thr,-Nle)-CCK-9 from human CCK1 receptor expressed in COS-7 cells after 60 mins by gamma counting; type: cell-based
T3 sequence (P32238 whole entry): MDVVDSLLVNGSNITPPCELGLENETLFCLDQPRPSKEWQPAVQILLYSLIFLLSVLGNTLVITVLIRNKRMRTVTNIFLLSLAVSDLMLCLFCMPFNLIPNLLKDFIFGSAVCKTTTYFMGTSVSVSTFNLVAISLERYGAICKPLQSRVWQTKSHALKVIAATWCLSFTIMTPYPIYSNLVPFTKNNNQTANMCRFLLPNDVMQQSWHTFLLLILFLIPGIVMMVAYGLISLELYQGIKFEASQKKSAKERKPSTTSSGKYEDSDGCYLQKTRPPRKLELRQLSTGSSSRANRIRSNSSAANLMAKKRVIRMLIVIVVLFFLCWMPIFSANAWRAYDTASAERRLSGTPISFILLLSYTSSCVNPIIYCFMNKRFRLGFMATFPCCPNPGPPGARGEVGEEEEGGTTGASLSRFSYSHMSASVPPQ

[7] = Antagonist activity at CCK1 receptor in Hartley guinea pig gall bladder assessed as inhibition of CCK8-induced contraction; type: functional, tissue-based, Cavia porcellus
Procedure, shortened: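 Circular smooth-muscle strips (about 3 mm × 15 mm) in Krebs–Henseleit at 32 °C, gassed 95% O2/5% CO2, resting tension 0.5 g, isometric recording. After 60 min equilibration with washes every 15 min, antagonist or vehicle is given 5 min before a submaximal (70–80%) CCK-8 concentration. Response is % inhibition of contraction, and IC50 comes from the regression line.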

[8] = species: Homo sapiens; assay: Apparent selectivity index, ratio of Ki for human CCK2 receptor to Ki for human CCK1 receptor
[9] = molecular target: T4, Gastrin/cholecystokinin type B receptor (Homo sapiens, UniProt P32239); assay: Displacement of [125I]BH-(Thr,-Nle)-CCK-9 from human CCK2 receptor expressed in COS-7 cells after 60 mins by gamma counting; type: cell-based
T4 sequence (P32239 whole entry): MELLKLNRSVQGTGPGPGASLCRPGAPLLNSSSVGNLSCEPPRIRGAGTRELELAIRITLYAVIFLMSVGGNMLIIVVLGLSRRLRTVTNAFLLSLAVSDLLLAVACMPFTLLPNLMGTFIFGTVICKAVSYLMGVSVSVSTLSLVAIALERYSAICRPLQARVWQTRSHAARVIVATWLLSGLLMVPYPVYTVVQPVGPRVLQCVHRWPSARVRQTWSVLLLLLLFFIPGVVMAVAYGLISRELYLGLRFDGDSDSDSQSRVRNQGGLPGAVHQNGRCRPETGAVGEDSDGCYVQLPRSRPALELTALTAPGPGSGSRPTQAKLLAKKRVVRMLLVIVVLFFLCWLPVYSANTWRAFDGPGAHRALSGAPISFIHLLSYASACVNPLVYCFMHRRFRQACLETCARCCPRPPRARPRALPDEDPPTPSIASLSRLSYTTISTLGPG

[10] = molecular target: T5, Cholecystokinin receptor type A (Homo sapiens) (UniProt P32238); assay: Antagonist activity at human CCK1 receptor expressed in COS7 cells assessed as inhibition of (Thr,Nle)-CCK9-induced inositol phosphate production using myo-2-[3H]inositol after 60 mins by scintillation counting; type: functional, cell-based; settings: COS-7
T5 sequence (whole entry): T3 sequence (P32238 whole entry)
Procedure, shortened: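 COS-7 cells transiently transfected (DEAE-dextran) with receptor cDNA are labelled overnight with 2 μCi/ml myo-2-[3H]inositol. They are preincubated 30 min in DMEM with 20 mM LiCl at 37 °C, then incubated 60 min at 37 °C in PI buffer pH 7.45 with ligands at various concentrations. Inositol phosphates are separated on Dowex AG 1-X8 formate columns and counted by β scintillation.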

[11] = species: Cavia porcellus; assay: Displacement of [125I]-BH-CCK8 from CCK2 receptor in Hartley guinea pig cerebral cortex at 30 uM […] by gamma-counting; type: tissue-based

IC50 [1]: Not Active | inhibition [2]: 36%
Compound: CC(CCc1ccccc1)NC(=O)c1ccccc1NC(=O)c1cc2ccccc2[nH]1 (racemic)

inhibition [3]: 24% | IC50 [1]: Not Active
Compound: CCOC(=O)C(CCc1ccccc1)NC(=O)c1ccccc1NC(=O)c1cc2ccccc2[nH]1 (racemic)

Ratio IC50 [4]: 324 | IC50 [5]: 0.0157 µM | Ki [6]: 0.0039 µM | IC50 [7]: 0.0489 µM | Ratio Ki [8]: 3900 | IC50 ([1]; read-out: IC50): 5.1 µM | Ki [9]: 15.3 µM | inhibition [10]: Active
Compound: O=C(Nc1ccccc1C(=O)NC(CCc1ccccc1)C(=O)O)c1cc2ccccc2[nH]1 (racemic)

inhibition [3]: inactive
Compound: NC(=O)C(CCc1ccccc1)NC(=O)c1ccccc1NC(=O)c1cc2ccccc2[nH]1 (racemic)

IC50 [5]: 0.419 µM | inhibition [11]: 37%
Compound: O=C(Nc1ccccc1C(=O)NC(CCc1ccccc1)C(=O)NO)c1cc2ccccc2[nH]1 (racemic)

IC50 [5]: 0.317 µM
Compound: O=C(Nc1ccccc1C(=O)NC(C(=O)O)c1ccccc1)c1cc2ccccc2[nH]1 (racemic)
